Measured values as given in ChEMBL document CHEMBL1212837, “Benzo[b]thiophene-6-carboxamide 1,1-dioxides: inhibitors of human cancer cell growth at nanomolar concentrations” (2010).
Active and inactive are the calls of the source. The calls are words filed in the database; no cut-off is given here.

Tests used:
[1] = Cytotoxicity against human HTB-54 cells after 72 hrs by MTT assay; type: functional; conditions: HTB-54, 72 h
How it was run: (§1)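 Cells were grown in medium with 10% fetal calf serum, 2 mM L-glutamine, penicillin/streptomycin and 10 mM HEPES (pH 7.4). Compounds were made up as a 0.1 M DMSO stock and serially diluted in medium to five doses between 0.01 and 100. Exposure was 72 h at 37 °C in humidified 5% CO₂. Read-out was MTT colorimetric, giving GI50 as the concentration reducing growth by 50%.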

[2] = system: K562; assay: Cytotoxicity against human K562 cells after 72 hrs by MTT assay; type: functional; conditions: K562, 72 h; how it was run: as §1
[3] = system: HT-29; assay: Cytotoxicity against human HT-29 cells after 72 hrs by MTT assay; type: functional; conditions: HT-29, 72 h; how it was run: as §1
[4] = system: CCRF-CEM; assay: Cytotoxicity against human CCRF-CEM cells after 72 hrs by MTT assay; type: functional; how it was run: as §1
[5] = Cytotoxicity against human MEL-AC cells after 72 hrs by MTT assay; type: functional; how it was run: as §1
[6] = system: CCRF-CEM; assay: Cell cycle arrest in human CCRF-CEM cells assessed as accumulation at S phase after 24 hrs using propidium iodide staining by flow cytometry; type: functional, cell-based
How it was run: (§2)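 CCRF-CEM cells were seeded at 10⁶ cells/ml in complete medium and exposed to 2.5 µM for 24 h. Cells were pelleted (700 g, 6 min, 4 °C), washed in PBS and fixed in 70% ethanol at 4 °C for 20 min. They were then stained with PI (50 µg/ml) plus RNase at 37 °C for 30 min. DNA content was read by flow cytometry on 10,000 events to give phase percentages. Six independent experiments, duplicate wells, mean SD.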

[7] = system: CCRF-CEM; assay: Cell cycle arrest in human CCRF-CEM cells assessed as accumulation at S phase at 2.5 uM using propidium iodide staining by flow cytometry; type: functional, cell-based; conditions: TDE = time-dependent effect; how it was run: as §2
[8] = system: HeLa; assay: Cytotoxicity against human HeLa cells after 72 hrs by MTT assay; type: functional; how it was run: as §1
[9] = system: CCRF-CEM; assay: Cell cycle arrest in human CCRF-CEM cells assessed as accumulation at sub-G1 phase at 2.5 uM after 24 hrs using propidium iodide staining by flow cytometry; type: functional, cell-based; how it was run: as §2
[10] = system: CCRF-CEM; assay: Induction of increase in ROS level in human CCRF-CEM cells at 2.5 uM after 24 hrs using CM-H2DCFDA fluorescent probe by flow cytometry; type: functional, cell-based
How it was run: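 CCRF-CEM cells at 1×10⁶ cells/ml were cultured with or without 2.5 µM for 24 h. Cells (2×10⁶) were then loaded with 1 µM CM-H₂DCFDA for 60 min at 37 °C and fluorescence was read by flow cytometry. Results are expressed as fold over untreated cells, with 4-HPR as the positive control. Two independent experiments, triplicate wells, mean SD.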

[11] = system: CCRF-CEM; assay: Induction of apoptosis in human CCRF-CEM cells at 6 uM after 48 hrs using V-FITC and propidium iodide staining by flow cytometry; type: functional
How it was run: (§3)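 CCRF-CEM cells were incubated with compound for 12 to 48 h. Cells (5×10⁵) were pelleted, washed in PBS and stained with annexin V-FITC plus propidium iodide for 15 min at 4 °C in the dark. Phosphatidylserine-exposing (apoptotic) cells were counted by flow cytometry. Five independent experiments, duplicate wells, mean SD.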

[12] = system: CCRF-CEM; assay: Induction of apoptosis in human CCRF-CEM cells at 6 uM after 12 hrs using V-FITC and propidium iodide staining by flow cytometry; type: functional; how it was run: as §3
[13] = system: CCRF-CEM; assay: Cell cycle arrest in human CCRF-CEM cells assessed as accumulation at S phase at 2.5 uM after 24 hrs using propidium iodide staining by flow cytometry; type: functional, cell-based; how it was run: as §2
[14] = system: CCRF-CEM; assay: Induction of apoptosis in human CCRF-CEM cells at 2.5 uM after 24 hrs using V-FITC and propidium iodide staining by flow cytometry in presence of N-acetyl-cysteine
[15] = system: CCRF-CEM; assay: Cell cycle arrest in human CCRF-CEM cells assessed as reduction of cell accumulation at G0/G1 phase at 2.5 uM after 24 hrs using propidium iodide staining by flow cytometry; type: functional, cell-based; how it was run: as §2

Row | Compound | GI50 [1] | GI50 [2] | GI50 [3] | GI50 [4] | GI50 [5] | Activity [6] | Activity [7] | GI50 [8] | Activity [9] | Activity [10] | Activity [11] | Activity [12] | Activity [13] | Activity [14] | Activity [15]
1 | NS(=O)(=O)c1ccc2c(c1)S(=O)(=O)C=C2 | 5890 nM | 29400 nM | 8550 nM | 2860 nM | 7140 nM | Dose-dependent effect | tde | 2210 nM | – | – | – | – | – | – | –
2 | O=S1(=O)C=Cc2ccc(S(=O)(=O)NCc3ccccc3)cc21 | 700 nM | 720 nM | 840 nM | 330 nM | 400 nM | Dose-dependent effect | tde | 10 nM | – | – | – | – | – | – | –
3 | COc1ccc(CCNC(=O)c2ccc3c(c2)S(=O)(=O)C=C3)cc1 | 640 nM | 2660 nM | 2080 nM | 730 nM | 1320 nM | Dose-dependent effect | tde | 40 nM | – | – | – | – | – | – | –
4 | NC(=O)c1ccc2c(c1)S(=O)(=O)C=C2 | 220 nM | 7850 nM | 5190 nM | 3550 nM | 3520 nM | Dose-dependent effect | tde | 650 nM | – | – | – | – | – | – | –
5 | O=S1(=O)C=Cc2ccc(O)cc21 | 7530 nM | 51100 nM | 2040 nM | 19200 nM | 24000 nM | Dose-dependent effect | tde | – | – | – | – | – | – | – | –
6 | CN(Cc1ccccc1)S(=O)(=O)c1ccc2c(c1)S(=O)(=O)C=C2 | 400 nM | 38100 nM | 35000 nM | 630 nM | 2300 nM | Dose-dependent effect | tde | 10 nM | – | – | – | – | – | – | –
7 | CCCCNC(=O)c1ccc2c(c1)S(=O)(=O)C=C2 | 90 nM | 2730 nM | 2320 nM | 280 nM | 1420 nM | Dose-dependent effect | tde | 80 nM | – | – | – | – | – | – | –
8 | COc1ccc(NC(=O)c2ccc3c(c2)S(=O)(=O)C=C3)cc1 | 2 nM | 47 nM | 350 nM | 4 nM | 760 nM | Dose-dependent effect | tde | 3 nM | Active | Active | 83% | 30.4% | Active | Active | Active
9 | COc1ccc(CCNS(=O)(=O)c2ccc3c(c2)S(=O)(=O)C=C3)cc1 | 620 nM | 6 nM | 220 nM | 5 nM | 1930 nM | Dose-dependent effect | tde | 120 nM | – | – | – | – | – | – | –
